# Screening results (PubChem)
# SENP8 block-1: blocks the human protease SENP8 | hit rate 1.2% among 330,000 | Q96LD8 | AID 2540 | inhibition, % at 10 µM | purified SENP8, Z-RLRGG-aminoluciferin cleavage, luminescence; in the data active means inhibition above about 50%
# SENP6 inh: SENP6 protease inhibition; Q9GZR1; hit rate 1.8% among 330,000; AID 2599; Recombinant SENP6 catalytic domain, aminoluciferin luminescence; inhibition, % at 10 µM;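 active means inhibition above about 50% at the single tested dose, limit read from the data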;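 further: plate controls were DMSO wells with enzyme for no effect and DMSO wells lacking enzyme for full effect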
# Target sequence (Q9GZR1 628-1112 limits assumed): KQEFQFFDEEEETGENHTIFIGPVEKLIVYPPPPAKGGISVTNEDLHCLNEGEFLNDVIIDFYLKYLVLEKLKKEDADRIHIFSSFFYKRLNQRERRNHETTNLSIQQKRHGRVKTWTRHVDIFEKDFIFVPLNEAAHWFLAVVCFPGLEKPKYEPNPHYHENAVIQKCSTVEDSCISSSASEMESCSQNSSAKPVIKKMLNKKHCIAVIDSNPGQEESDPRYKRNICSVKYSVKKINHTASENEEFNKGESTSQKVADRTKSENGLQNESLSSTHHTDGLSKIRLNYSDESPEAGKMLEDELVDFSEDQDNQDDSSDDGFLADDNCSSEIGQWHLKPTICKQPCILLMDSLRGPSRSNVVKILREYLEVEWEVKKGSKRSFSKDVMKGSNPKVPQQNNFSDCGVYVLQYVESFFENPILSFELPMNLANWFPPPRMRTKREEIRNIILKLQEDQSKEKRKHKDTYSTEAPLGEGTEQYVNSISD
# SENP1 FRET inh: SENP1 (human) catalytic domain inhibition | Q9P0U3 | recombinant SENP1 catalytic domain, CyPet-SUMO1-YPet FRET cleavage | inhibition, % at 10 µM | hit rate 0.21% among 360,000;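 active means inhibition at least 30% at 10 µM, raw YFP signal under a set limit, fluorescence ratio 0.5 to 1.5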;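 further: 0% = enzyme with DMSO and 100% = no enzyme wells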
#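 material = recombinant human SENP1 catalytic domain, His6-tagged | quantity = 20 pM enzyme | reagent = 25 nM SUMO1 FRET substrate | compound dosing = 10 µM single point, 0.5% DMSO | timing = 50 min enzyme reaction, room temperature, light-protected | detection = FRET, CFP and YFP emission | control set = no-enzyme low, enzyme-DMSO high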
# SENP7 block: inhibitors of human SENP7 protease | Q9BQF6 | recombinant SENP7, Z-RLRGG-aminoluciferin luminescence, 40 min | inhibition, % at 5 µM | hit rate 1.5% among 330,000 | AID 434973;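 active means inhibition above about 50% at the single test dose, limit read from the data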;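 further: plate controls were DMSO with enzyme for no effect and no enzyme buffer wells for full effect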
# SENP8 block-2: inhibitors of human SENP8 protease; Q96LD8; recombinant SENP8, Nedd8 substrate fluorescence; inhibition, % at 20 µM; hit rate 0.64% among 360,000; AID 602440; in the data active means inhibition mostly above about 40%, no sharp cut-off; inactive means mostly below about 27%
# * = called active by the depositor; / = no result given. Compounds with a hit are over-represented: about 2.5% of the library has one in this group of screens.
SMILES,SENP8 block-1,SENP6 inh,SENP1 FRET inh,SENP7 block,SENP8 block-2
Cc1ccc(S(=O)(=O)Nc2ccc3ccccc3c2[N+](=O)[O-])cc1,/,/,0,/,8
CCN(CCCNc1cc2c(c(N)c1S(=O)(=O)O)C(=O)c1ccccc1C2=O)c1ccccc1,/,/,0,/,57*
Cc1ccc(-n2sc3ccccc3c2=O)cc1,86*,94*,0,77*,14
Cc1nonc1C(=O)N/N=C/c1ccc(O)c(O)c1,96*,97*,3,99*,15
CCn1nc(C)c(CNC(=O)Nc2ccccc2C(=O)OC)c1C,-10,-3,2,-3,-170
Cc1cccc(/N=C/c2c(O)ccc3oc4c(c23)CCCC4)n1,6,7,4,2,-16
O=C1C=C(O)c2[nH]c(=O)ccc2C1=O,/,/,0,/,64*
NC(=S)N=Nc1c(O)cc(O)c2[nH]c(=O)ccc12,/,/,-5,/,75*
COc1ccc(/C=C2/C(=O)N(c3ccccc3)N=C2C)cc1Br,-2,-3,4,22,46*
Cc1c(N2C(=O)CSC23C(=O)Nc2ccccc23)c(=O)n(-c2ccccc2)n1C (stereo unspecified),-1,-34,0,0,3
O=C(c1ccccc1)c1cccc(C(=O)c2ccccc2)c1,-13,-2,0,-4,8
N#Cc1cnn2cc(-c3ncc(C(F)(F)F)cc3Cl)cnc12,0,-6,-2,4,-122
COC(=O)C1=CN(c2cccc(OCc3ccccc3)c2)C(N)=C(C#N)C1c1cccc(F)c1 (stereo unspecified),/,/,-5,/,-63
CSc1ncccc1C(=O)Nc1nc2ccc(Oc3ccccc3)cc2s1,90*,94*,-1,95*,-159
CC1=NN(c2ccc(N)cc2)C(=O)C1,5,28,-2,18,68*
O=C(O)CSc1ccc(NC(=O)Nc2ccccc2F)cc1,95*,-5,3,98*,15
CCN(CC(=O)Nc1ccc(N2CCOCC2)cc1)CC(=O)NC(C)(C)C,-1,-8,1,4,23
Cc1cc(C)c(Nc2cc(S(=O)(=O)O)c(N)c3c2C(=O)c2ccccc2C3=O)c(C)c1,/,/,-28,/,48*
COCCNC(=S)NN=C1CCC(c2ccccc2)CC1 (stereo unspecified),5,9,0,-5,14
CCSc1nnc(NC(=O)c2ccccn2)s1,18,60*,0,60*,8
Cc1ccc(CSc2nnc(SCC(=O)N/N=C/c3ccc(C(=O)O)cc3)s2)cc1,72*,92*,1,55*,10
COC(=O)c1ccccc1NC(=O)Nc1cccs1,-8,-5,-1,-7,-42
CC(C)(C)c1ccc(OC(=O)Nc2ccc(O)c(C(=O)O)c2)cc1,72*,83*,3,18,-263
Cc1cccc2c(N=Nc3ccc(S(=O)(=O)Nc4ccc(Cl)cc4)cc3[N+](=O)[O-])c(O)[nH]c12,1,-13,5,-2,40*
Brc1ccc(Cn2c(-c3ccc(Br)o3)nc3ccccc32)o1,/,/,-30,/,-28
SMILES,SENP8 block-1,SENP6 inh,SENP1 FRET inh,SENP7 block,SENP8 block-2
CCOC(=O)N1CCC(N2CCCC(C(=O)c3ccccc3OC)C2)CC1 (stereo unspecified),-11,-23,-4,-17,-10
Cc1ccc(C(=O)Nc2ccc(OCc3ccccc3)cc2)cc1[N+](=O)[O-],-6,-8,2,-9,17
Cc1nn(-c2ccccc2)c2c1C(c1ccccc1)C(C#N)=C(N)O2 (stereo unspecified),4,46,0,52*,2
Cc1ccc2oc(C(=O)N(C)CCC(O)c3ccccc3)c(C)c2c1 (stereo unspecified),-6,-10,-1,-13,14
CC(=O)N1CC(=O)N(c2ccccc2)C1=O,5,10,0,3,2
NC(=S)NN=Cc1nccc2c(N)cccc12,/,/,11,/,62*
O=C(Cc1ccc(Br)cc1)Nc1ncc([N+](=O)[O-])s1,92*,94*,-49,53*,18
COc1cccc(/C=C/C(=C2/C(=O)N(c3ccccc3)N=C2C)c2ccc(C)cc2)c1OC,-6,-8,2,10,19
CCOc1ccc2c(c1)-c1c(ssc1=S)C(C)(C)N2C,-5,-5,3,-6,47*
O=C1c2ccccc2C(=O)N1CCSc1nncs1,-2,-6,0,-3,7
O=C1Nc2ccccc2N=C(c2ccc3c(c2)OCO3)C1N(C(=O)c1ccc2ccccc2c1)C1CC1 (stereo unspecified),/,/,-9,/,-108
COC(=O)c1nn(-c2ccc(OC)cc2)c(=O)cc1Sc1ccc(C)cc1,5,23,-7,2,-6
